Test results taken from ChEMBL document CHEMBL5247578, “Effective synthesis of benzimidazoles-imidazo[1,2-a]pyrazine conjugates: A comparative study of mono-and bis-benzimidazoles for antitumor activity” (Eur J Med Chem, 2019).

Assays:
Format in all cases: functional
MDA-MB-468 = assay: Antiproliferative activity against human MDA-MB-468 cells assessed as cell growth inhibition at 10 uM incubated for 48 hrs by sulforhodamine B assay relative to control
Procedure, shortened: (§1)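 NCI-60 single-dose screen at 10^-5 M. Cells grown in RPMI 1640 with 5% FBS and 2 mM L-glutamine, plated at 5,000–40,000 cells/well, and preincubated 24 h. Drug (DMSO stock) added and incubated 48 h at 37 °C, 5% CO2. Adherent cells fixed with cold TCA, stained with 0.4% SRB in 1% acetic acid, dye solubilized in 10 mM trizma base, A515 read. Percent growth taken against time-zero and untreated control.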

T47D = assay: Antiproliferative activity against human T47D cells assessed as cell growth inhibition at 10 uM incubated for 48 hrs by sulforhodamine B assay relative to control; procedure, shortened: as §1
Hs-578T = assay: Antiproliferative activity against human Hs-578T cells assessed as cell growth inhibition at 10 uM incubated for 48 hrs by sulforhodamine B assay relative to control; procedure, shortened: as §1
PC-3 = assay: Antiproliferative activity against human PC-3 cells assessed as cell growth inhibition at 10 uM incubated for 48 hrs by sulforhodamine B assay relative to control; procedure, shortened: as §1
UO-31 = assay: Antiproliferative activity against human UO-31 cells assessed as cell growth inhibition at 10 uM incubated for 48 hrs by sulforhodamine B assay relative to control; procedure, shortened: as §1
SN12C = assay: Antiproliferative activity against human SN12C cells assessed as cell growth inhibition at 10 uM incubated for 48 hrs by sulforhodamine B assay relative to control; procedure, shortened: as §1
RXF 393 = assay: Antiproliferative activity against human RXF 393 cells assessed as cell growth inhibition at 10 uM incubated for 48 hrs by sulforhodamine B assay relative to control; procedure, shortened: as §1
NCI/ADR-RES = assay: Antiproliferative activity against human NCI/ADR-RES cells assessed as cell growth inhibition at 10 uM incubated for 48 hrs by sulforhodamine B assay relative to control; procedure, shortened: as §1
OVCAR-8 = assay: Antiproliferative activity against human OVCAR-8 cells assessed as cell growth inhibition at 10 uM incubated for 48 hrs by sulforhodamine B assay relative to control; procedure, shortened: as §1
UACC-62 = assay: Antiproliferative activity against human UACC-62 cells assessed as cell growth inhibition at 10 uM incubated for 48 hrs by sulforhodamine B assay relative to control; procedure, shortened: as §1
SK-MEL-5 = assay: Antiproliferative activity against human SK-MEL-5 cells assessed as cell growth inhibition at 10 uM incubated for 48 hrs by sulforhodamine B assay relative to control; procedure, shortened: as §1
SK-MEL-2 = assay: Antiproliferative activity against human SK-MEL-2 cells assessed as cell growth inhibition at 10 uM incubated for 48 hrs by sulforhodamine B assay relative to control; procedure, shortened: as §1
MDA-MB-435 = assay: Antiproliferative activity against human MDA-MB-435 cells assessed as cell growth inhibition at 10 uM incubated for 48 hrs by sulforhodamine B assay relative to control; procedure, shortened: as §1
M14 = assay: Antiproliferative activity against human M14 cells assessed as cell growth inhibition at 10 uM incubated for 48 hrs by sulforhodamine B assay relative to control; procedure, shortened: as §1
LOX IMVI = assay: Antiproliferative activity against human LOX IMVI cells assessed as cell growth inhibition at 10 uM incubated for 48 hrs by sulforhodamine B assay relative to control; procedure, shortened: as §1
U-251 = assay: Antiproliferative activity against human U-251 cells assessed as cell growth inhibition at 10 uM incubated for 48 hrs by sulforhodamine B assay relative to control; procedure, shortened: as §1
SNB-75 = assay: Antiproliferative activity against human SNB-75 cells assessed as cell growth inhibition at 10 uM incubated for 48 hrs by sulforhodamine B assay relative to control; procedure, shortened: as §1
SNB-19 = assay: Antiproliferative activity against human SNB-19 cells assessed as cell growth inhibition at 10 uM incubated for 48 hrs by sulforhodamine B assay relative to control; procedure, shortened: as §1
SF-539 = assay: Antiproliferative activity against human SF-539 cells assessed as cell growth inhibition at 10 uM incubated for 48 hrs by sulforhodamine B assay relative to control; procedure, shortened: as §1
SF-295 = assay: Antiproliferative activity against human SF-295 cells assessed as cell growth inhibition at 10 uM incubated for 48 hrs by sulforhodamine B assay relative to control; procedure, shortened: as §1
SF-268 = assay: Antiproliferative activity against human SF-268 cells assessed as cell growth inhibition at 10 uM incubated for 48 hrs by sulforhodamine B assay relative to control; procedure, shortened: as §1
HCT-15 = assay: Antiproliferative activity against human HCT-15 cells assessed as cell growth inhibition at 10 uM incubated for 48 hrs by sulforhodamine B assay relative to control
Procedure, shortened: (§2)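 NCI-60 one-dose prescreen at 10^-5 M. Cells grown in RPMI 1640 with 5% FBS and 2 mM glutamine, preincubated 24 h, then exposed 48 h at 37 °C. Adherent lines TCA-fixed, SRB-stained, A515 read. Growth percent relative to time-zero and control; negative values mean cell kill.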

HCT-116 = assay: Antiproliferative activity against human HCT-116 cells assessed as cell growth inhibition at 10 uM incubated for 48 hrs by sulforhodamine B assay relative to control; procedure, shortened: as §2
NCI-H522 = assay: Antiproliferative activity against human NCI-H522 cells assessed as cell growth inhibition at 10 uM incubated for 48 hrs by sulforhodamine B assay relative to control; procedure, shortened: as §1
NCI-H460 = assay: Antiproliferative activity against human NCI-H460 cells assessed as cell growth inhibition at 10 uM incubated for 48 hrs by sulforhodamine B assay relative to control; procedure, shortened: as §1
NCI-H23 = assay: Antiproliferative activity against human NCI-H23 cells assessed as cell growth inhibition at 10 uM incubated for 48 hrs by sulforhodamine B assay relative to control; procedure, shortened: as §1
EKVX = assay: Antiproliferative activity against human EKVX cells assessed as cell growth inhibition at 10 uM incubated for 48 hrs by sulforhodamine B assay relative to control; procedure, shortened: as §2
A549 = assay: Antiproliferative activity against human A549 cells assessed as cell growth inhibition at 10 uM incubated for 48 hrs by sulforhodamine B assay relative to control
Procedure, shortened: (§3)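 Single-dose NCI-60 prescreen at 10^-5 M. Cells in RPMI 1640 with 5% FBS and 2 mM L-glutamine, seeded 5,000–40,000 cells/well with 24 h preincubation, then drug exposure for 48 h at 37 °C under 5% CO2. Growth read by SRB staining of TCA-fixed cells at 515 nm against time-zero and untreated controls. Negative growth values denote cell kill.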

RPMI-8226 = assay: Antiproliferative activity against human RPMI-8226 cells assessed as cell growth inhibition at 10 uM incubated for 48 hrs by sulforhodamine B assay relative to control; procedure, shortened: as §1
A498 = assay: Antiproliferative activity against human A498 cells assessed as cell growth inhibition at 10 uM incubated for 48 hrs by sulforhodamine B assay relative to control; procedure, shortened: as §3
HT-29 = assay: Antiproliferative activity against human HT-29 cells assessed as cell growth inhibition at 10 uM incubated for 48 hrs by sulforhodamine B assay relative to control; procedure, shortened: as §1
IGROV-1 = assay: Antiproliferative activity against human IGROV-1 cells assessed as cell growth inhibition at 10 uM incubated for 48 hrs by sulforhodamine B assay relative to control; procedure, shortened: as §1

SMILES | inhibition at 10 µM (MDA-MB-468) [%] | inhibition at 10 µM (T47D) [%] | inhibition at 10 µM (Hs-578T) [%] | inhibition at 10 µM (PC-3) [%] | inhibition at 10 µM (UO-31) [%] | inhibition at 10 µM (SN12C) [%] | inhibition at 10 µM (NCI/ADR-RES) [%] | inhibition at 10 µM (OVCAR-8) [%] | inhibition at 10 µM (UACC-62) [%] | inhibition at 10 µM (SK-MEL-5) [%] | inhibition at 10 µM (SK-MEL-2) [%] | inhibition at 10 µM (LOX IMVI) [%] | inhibition at 10 µM (SNB-75) [%] | inhibition at 10 µM (SNB-19) [%] | inhibition at 10 µM (SF-268) [%] | inhibition at 10 µM (HCT-15) [%] | inhibition at 10 µM (NCI-H522) [%] | inhibition at 10 µM (NCI-H23) [%] | inhibition at 10 µM (EKVX) [%] | inhibition at 10 µM (RPMI-8226) [%] | also measured
Fc1ccc(-c2cn3ccnc3c(-c3ccc4ncn(C5CCCCC5)c4c3)n2)cc1 | 19.5 | 33.3 | 17.6 | 53.6 | 37.8 | 3.97 | 0.69 | 9.54 | 31 | 7.36 | 9.82 | 3.5 | 21 | 14.2 | 10.7 | 7.59 | 15.5 | 2.36 | 10.5 | 50.1 | inhibition at 10 µM (RXF 393): 24.4%; inhibition at 10 µM (MDA-MB-435): 1.78%; inhibition at 10 µM (M14): 2.98%; inhibition at 10 µM (U-251): 7.94%; inhibition at 10 µM (SF-539): 17.3%; inhibition at 10 µM (SF-295): 7.93%; inhibition at 10 µM (HCT-116): 18%; inhibition at 10 µM (NCI-H460): 6.12%; inhibition at 10 µM (A549): 12.8%
c1ccc2c(-c3cn4ccnc4c(-c4ccc5ncn(C6CCCCC6)c5c4)n3)cccc2c1 | 10.4 | 41.3 | 3.62 | 36.5 | 23 | 11.7 | 4.43 |  | 16.7 | 4.06 | 2.3 | 7.43 | 16.5 | 9.08 | 7.84 | 4.46 | 19.3 | 4.32 | 13.2 | 22.9 | inhibition at 10 µM (A498): 14%; inhibition at 10 µM (SF-295): 6.34%; inhibition at 10 µM (HT-29): 4.11%; inhibition at 10 µM (HCT-116): 17.9%; inhibition at 10 µM (NCI-H460): 3.61%
COc1ccccc1-c1cn2ccnc2c(-c2ccc3ncn(C4CCCCC4)c3c2)n1 | 14.6 | 36.6 | 15.8 | 43.1 | 24 | 7.73 | 0.06 | 8.78 | 25.1 | 8.94 | 12.1 | 5.13 | 35 | 11.1 | 8.04 | 33.6 | 22.2 | 2.79 | 13.3 | 35.9 | inhibition at 10 µM (RXF 393): 0.95%; inhibition at 10 µM (A498): 13.9%; inhibition at 10 µM (M14): 1.12%; inhibition at 10 µM (U-251): 21%; inhibition at 10 µM (SF-539): 8.07%; inhibition at 10 µM (SF-295): 9.76%; inhibition at 10 µM (HT-29): 11.1%; inhibition at 10 µM (HCT-116): 28.3%; inhibition at 10 µM (NCI-H460): 9.62%; inhibition at 10 µM (A549): 13.9%
Fc1ccccc1-c1cn2ccnc2c(-c2ccc3ncn(C4CCCCC4)c3c2)n1 | 27.6 | 77.2 | 5.26 | 32.6 | 22.9 | 10.1 | 4.51 | 14.1 | 38.2 | 6.5 | 10.5 | 5.77 | 29.7 | 7.56 | 6.04 | 6.18 | 17.8 | 4.16 | 16 | 42.4 | inhibition at 10 µM (RXF 393): 12.3%; inhibition at 10 µM (M14): 2.92%; inhibition at 10 µM (U-251): 11.4%; inhibition at 10 µM (SF-539): 4.51%; inhibition at 10 µM (SF-295): 10.4%; inhibition at 10 µM (HT-29): 7.26%; inhibition at 10 µM (HCT-116): 25.8%; inhibition at 10 µM (NCI-H460): 8.1%; inhibition at 10 µM (A549): 9.1%
Brc1cn2ccnc2c(-c2ccc3ncn(C4CCCCC4)c3c2)n1 | 44.4 | 49.7 | 16.1 | 17.2 | 37.6 | 6.47 | 8.82 | 4.92 | 19.8 | 13.4 | 10.2 | 15.2 | 21.2 | 8.09 | 17.1 | 13.1 | 16.2 | 10.2 | 12 | 14.9 | inhibition at 10 µM (RXF 393): 5.58%; inhibition at 10 µM (IGROV-1): 6.6%; inhibition at 10 µM (U-251): 1.5%; inhibition at 10 µM (SF-539): 10%; inhibition at 10 µM (HT-29): 5.21%; inhibition at 10 µM (A549): 9.36%
c1ccc(Cn2cnc3ccc(-c4nc(-c5cccc6ccccc56)cn5ccnc45)cc32)cc1 |  | 73.8 | 5.98 | 31.4 | 31.3 | 5.62 | 5.83 | 6.22 | 12.9 | 9.69 | 16.9 | 16.5 | 16.2 | 5.12 | 10.3 | 8.2 | 29.3 | 10.4 | 24.6 | 26.9 | inhibition at 10 µM (A498): 6.74%; inhibition at 10 µM (IGROV-1): 11.3%; inhibition at 10 µM (M14): 4.41%; inhibition at 10 µM (U-251): 5.53%; inhibition at 10 µM (SF-539): 4.22%; inhibition at 10 µM (SF-295): 8.22%; inhibition at 10 µM (HT-29): 18.6%; inhibition at 10 µM (HCT-116): 32.9%; inhibition at 10 µM (NCI-H460): 3.8%; inhibition at 10 µM (A549): 7.31%
